Compound activity: PubChem BioAssay, several laboratories
Ecoli WT expand – growth inhibitors of wild-type E. coli, primary screen, strain BW25113, expanded library, OD600. OD600 absorbance. growth inhibition, % at 100 µM. actives 0.15% (n = 98,000). AID 710, 2007;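 active = growth inhibition above about 50% at one test dose, limit read from the data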;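 also: growth measured after 20 h incubation at 37 °C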
PLAP act – PLAP enzyme activators, biochemical, luminescence, HTS; Alkaline phosphatase, placental type (Homo sapiens), P05187; purified PLAP enzyme, luminescent substrate read-out; active compounds read high; activation fold at 20 µM; actives 1.2% (n = 96,000); in the data active = activation fold above about 2
PostGolgi ctrl – growth inhibition of yeast control strain, primary screen, counter-screen for post-Golgi transport modulator project; efflux-deficient yeast background strain, growth absorbance A615, 16 h; actives 5% (n = 98,000); inhibition, % at 10 µM
PostGolgi yeast – phenotypic screen on post-Golgi transport, primary screen. AID 739, 2007. post-Golgi transport phenotypic cell assay. actives 0.9% (n = 98,000). inhibition, % at 10 µM;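 also: yeast cells grown in 1536-well plates; yeast grown about 18 h at 30C before absorbance read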
tolC growth inh – growth inhibitors of E. coli tolC mutant, primary screen, strain BW25113 ΔtolC::kan, 384-well | OD615 | actives 2.2% (n = 65,000) | AID 573, 2007 | growth inhibition, % at 10 µM (by protocol);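 active = growth inhibition at or above a cutoff equal to the mean over every tested compound plus 3 SD, cut at about 60% in these data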;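 also: growth measured after 20 h incubation at 37 °C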
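System: E. coli ΔtolC::kan strain BW25113; Buffer or medium: LB broth supplemented with 50 µg/mL kanamycin; Compound: 10 µM final, single dose; Incubation: bacterial growth with compound for 20 h at 37 °C; Signal: A615 absorbance measurement; Evaluation: growth inhibition in percent.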
HePTP inh – inhibitors of human HePTP phosphatase, primary screen, biochemical, absorbance, leukemia target; actives 0.64% (n = 110,000); AID 521, 2006; recombinant HePTP phosphatase activity, OD absorbance; inhibition, % at 20 µM; Tyrosine-protein phosphatase non-receptor type 7 (Homo sapiens), P35236; in the data active = inhibition above about 50%
Target sequence (P35236 whole entry, looked up): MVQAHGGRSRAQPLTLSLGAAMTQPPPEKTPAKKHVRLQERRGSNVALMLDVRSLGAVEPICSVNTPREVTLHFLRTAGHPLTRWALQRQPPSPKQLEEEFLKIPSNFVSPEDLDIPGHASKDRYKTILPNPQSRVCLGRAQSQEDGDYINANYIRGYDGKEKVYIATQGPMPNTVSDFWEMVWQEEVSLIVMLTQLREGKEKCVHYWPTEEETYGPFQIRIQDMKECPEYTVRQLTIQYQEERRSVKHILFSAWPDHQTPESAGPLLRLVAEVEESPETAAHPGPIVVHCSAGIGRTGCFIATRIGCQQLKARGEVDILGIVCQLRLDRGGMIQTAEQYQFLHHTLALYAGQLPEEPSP
Hits are given with their value. Most compounds without a hit are left out; they make up all but 5.5% or so of the library. Rule as the data show it, unless noted: active = inhibition above about 30%; inactive = the rest.

`CCCCCCCC1=NN2C(=O)CC(=O)N=C2S1` gave HePTP inh inactive.
For Cc1cc(NC(=O)COC(=O)C(Nc2ccc(C(F)(F)F)cc2Cl)C(C)C)no1 (stereo unspecified) the results were Ecoli WT expand inactive, PLAP act inactive, PostGolgi ctrl 59.1, PostGolgi yeast inactive, tolC growth inh 91.0 and HePTP inh inactive.
Screening Cc1cccc(C(=O)Nc2sc3c(c2C(=O)N2CCOCC2)CCCCC3)c1 returned HePTP inh inactive.
For CCN(CC)C(=O)CSC1=Nc2ccccc2C2=NC(Cc3c[nH]c4ccccc34)C(=O)N12 (stereo unspecified) the results were Ecoli WT expand inactive, PLAP act inactive, PostGolgi ctrl 34, PostGolgi yeast inactive, tolC growth inh inactive and HePTP inh inactive.
CCc1sc(NC(=O)COc2ccccc2)c(C(N)=O)c1C was read as HePTP inh inactive.
`N/C(=N\c1nc(C(F)(F)F)cc(=O)[nH]1)Nc1ccc(-c2ccccc2)cc1` gave HePTP inh inactive.
`O=C(CC(=O)c1cc(Cl)ccc1O)c1ccccc1` gave Ecoli WT expand inactive, PLAP act inactive, PostGolgi ctrl 42, PostGolgi yeast 90, tolC growth inh 97 and HePTP inh inactive.
For COc1ccc2c3c(c(=O)oc2c1)CCCC3 the results were HePTP inh inactive.
For CC(=O)c1c(NCCc2ccccc2)nc(=O)n(-c2ccccc2)c1C the results were HePTP inh inactive.
For COc1ccc(OCC(O)CNc2ccc(Br)cc2)cc1 (stereo unspecified) the results were Ecoli WT expand inactive, PLAP act inactive, PostGolgi ctrl inactive, PostGolgi yeast inactive, tolC growth inh 73.2 and HePTP inh inactive.
For COc1ccc2ccccc2c1C=Nc1ccc([N+](=O)[O-])cc1 the results were HePTP inh inactive.
Screening C/C(=N\NC(=O)C1COc2ccccc2O1)c1ccc(C)o1 (stereo unspecified) returned Ecoli WT expand inactive, PLAP act 2, PostGolgi ctrl inactive and PostGolgi yeast inactive.
COC(=O)c1cccc(-c2ccc(/C=C3\C(=O)N(c4ccc(S(N)(=O)=O)cc4)N=C3C)o2)c1 was read as HePTP inh inactive.
c1ccc(CNc2ncnc3nc[nH]c23)cc1 was read as Ecoli WT expand inactive, PLAP act 2, PostGolgi ctrl inactive and PostGolgi yeast inactive.
Screening Cc1ccnc(SCC(=O)Nc2oc(-c3ccccc3)c(-c3ccccc3)c2C#N)n1 returned Ecoli WT expand inactive, PLAP act inactive, PostGolgi ctrl inactive, PostGolgi yeast inactive, tolC growth inh inactive and HePTP inh inactive.
For Cc1cccc(C)c1NC(=O)N1CCC(n2c(=O)[nH]c3ccccc32)CC1 the results were Ecoli WT expand inactive, PLAP act inactive, PostGolgi ctrl 33.1 and PostGolgi yeast inactive.
For CC12CC3CC(C1)CC(CC(=O)O)(C3)C2 the results were HePTP inh inactive.
Screening CCSc1nc(C)cc(C)c1S(=O)(=O)c1ccccc1C returned Ecoli WT expand inactive, PLAP act inactive, PostGolgi ctrl 30.8 and PostGolgi yeast inactive.
Screening Cc1ccc(C(=O)N/N=C\c2ccc(I)o2)o1 returned HePTP inh inactive.
`COc1ccccc1C(CCN(Cc1cccs1)C(C)=O)c1ccco1` (stereo unspecified) gave Ecoli WT expand inactive, PLAP act inactive, PostGolgi ctrl 38.5, PostGolgi yeast inactive, tolC growth inh inactive and HePTP inh inactive.
`O=C(CN1CCCN(S(=O)(=O)c2ccc(F)cc2)CC1)Nc1ccccc1Br` gave Ecoli WT expand inactive, PostGolgi ctrl 40.9, PostGolgi yeast inactive, tolC growth inh inactive and HePTP inh inactive.
`Cc1nn(Cc2ccccc2Cl)c2sc(C(=O)NCc3ccc4c(c3)OCO4)cc12` gave Ecoli WT expand inactive, PLAP act inactive, PostGolgi ctrl inactive and PostGolgi yeast inactive.
For CC(c1nnc(SCC(=O)c2c(N)n(C)c(=O)n(C)c2=O)n1-c1ccc(Cl)cc1)N(C)C (stereo unspecified) the results were Ecoli WT expand inactive, PLAP act inactive, PostGolgi ctrl 37, PostGolgi yeast inactive, tolC growth inh inactive and HePTP inh inactive.
For CCC(=O)N(CCC(c1ccccc1)c1ccco1)Cc1cccs1 (stereo unspecified) the results were Ecoli WT expand inactive, PLAP act inactive, PostGolgi ctrl 48.5 and PostGolgi yeast inactive.
`CC(CCc1ccccc1)NC(=O)C1CCCN(c2nnc(-n3cccc3)s2)C1` (stereo unspecified) gave Ecoli WT expand inactive, PostGolgi ctrl inactive, PostGolgi yeast inactive, tolC growth inh inactive and HePTP inh inactive.
For COc1ccc(C2=NOC(C(=O)Nc3cc(C)on3)C2)cc1 (stereo unspecified) the results were Ecoli WT expand inactive, PLAP act inactive, PostGolgi ctrl 35.2 and PostGolgi yeast inactive.
CCCC(=O)c1ccc(N2CCN(C(=O)c3ccc(Br)cc3)CC2)c(F)c1 was read as Ecoli WT expand inactive, PLAP act inactive, PostGolgi ctrl inactive, PostGolgi yeast inactive, tolC growth inh inactive and HePTP inh inactive.
COc1ccc(NC(=O)CSc2nc(-c3ccccc3)c(-c3ccccc3)o2)cc1 was read as HePTP inh inactive.
N#Cc1cccc(NC(=O)COc2ccc(-n3ccnc3)cc2)c1 was read as Ecoli WT expand inactive, PLAP act inactive, PostGolgi ctrl inactive, PostGolgi yeast inactive, tolC growth inh inactive and HePTP inh inactive.
Screening Nc1ccc(Sc2cnn(-c3ccccc3)c(=O)c2Cl)cc1 returned Ecoli WT expand inactive, PLAP act inactive, PostGolgi ctrl 40 and PostGolgi yeast inactive.
`CCOc1ccc2nc(NC(=O)C(NS(=O)(=O)c3cccc4nsnc34)C(C)C)sc2c1` (stereo unspecified) gave Ecoli WT expand inactive, PLAP act 2.4, PostGolgi ctrl inactive and PostGolgi yeast inactive.
`Cc1c(C#N)c(N=CN(C)C)c(C(=O)c2ccc(Br)cc2)n1-c1ccc(Br)cc1` gave HePTP inh inactive.
Cc1cccc(NC(=O)CSc2nc3ccccc3c3nc(CCc4c(C)n[nH]c4C)nn23)c1 was read as Ecoli WT expand inactive, PLAP act inactive, PostGolgi ctrl inactive and PostGolgi yeast inactive.
Cc1ccc(-c2csc3ncnc(SCC(=O)Nc4nnc(C)s4)c23)cc1 was read as Ecoli WT expand inactive, PLAP act inactive, PostGolgi ctrl 33 and PostGolgi yeast inactive.
O=C(COC(=O)C12CC3CC(CC(C3)C1)C2)NCCc1ccccc1 was read as Ecoli WT expand inactive, PLAP act inactive, PostGolgi ctrl 40 and PostGolgi yeast inactive.
`Cc1ccc(S(=O)(=O)N2CN(Cc3ccco3)c3nc4ccccc4nc32)cc1` gave Ecoli WT expand inactive, PLAP act inactive, PostGolgi ctrl inactive and PostGolgi yeast inactive.
